Test results published in ChEMBL document CHEMBL4680134, “Structural optimization of natural product nordihydroguaretic acid to discover novel analogues as AcrB inhibitors” (Eur J Med Chem, 2020).

Assays:
Cell membrane = assay: Induction of outer membrane permeabilization in wild type Escherichia coli BW25113 assessed as increase in nitrocefin hydrolysis at 128 ug/ml by spectrophotometry analysis; conditions: dose 128 µg/ml
In short: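 Outer-membrane permeability: intact E. coli treated with 10 µM CCCP to block nitrocefin efflux, then exposed to compound. Nitrocefin hydrolysis by periplasmic β-lactamase followed as increasing absorbance at 490 nm over time. Polymyxin B as permeabilizer control, untreated cells as baseline. Duplicate experiments on different days.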

[1] = molecular target: T1, Multidrug efflux pump subunit AcrB (Escherichia coli (strain K12)) (UniProt P31224); assay: Inhibition of AcrB in Escherichia coli BW25113 assessed as potentiation of levofloxacin induced antibacterial activity by measuring levofloxacin MIC at 16 ug/ml measured after 18 hrs by checkerboard titration method (reference value: 0.06 ug/ml); conditions: dose 16.0 µg/ml
T1 sequence (whole entry): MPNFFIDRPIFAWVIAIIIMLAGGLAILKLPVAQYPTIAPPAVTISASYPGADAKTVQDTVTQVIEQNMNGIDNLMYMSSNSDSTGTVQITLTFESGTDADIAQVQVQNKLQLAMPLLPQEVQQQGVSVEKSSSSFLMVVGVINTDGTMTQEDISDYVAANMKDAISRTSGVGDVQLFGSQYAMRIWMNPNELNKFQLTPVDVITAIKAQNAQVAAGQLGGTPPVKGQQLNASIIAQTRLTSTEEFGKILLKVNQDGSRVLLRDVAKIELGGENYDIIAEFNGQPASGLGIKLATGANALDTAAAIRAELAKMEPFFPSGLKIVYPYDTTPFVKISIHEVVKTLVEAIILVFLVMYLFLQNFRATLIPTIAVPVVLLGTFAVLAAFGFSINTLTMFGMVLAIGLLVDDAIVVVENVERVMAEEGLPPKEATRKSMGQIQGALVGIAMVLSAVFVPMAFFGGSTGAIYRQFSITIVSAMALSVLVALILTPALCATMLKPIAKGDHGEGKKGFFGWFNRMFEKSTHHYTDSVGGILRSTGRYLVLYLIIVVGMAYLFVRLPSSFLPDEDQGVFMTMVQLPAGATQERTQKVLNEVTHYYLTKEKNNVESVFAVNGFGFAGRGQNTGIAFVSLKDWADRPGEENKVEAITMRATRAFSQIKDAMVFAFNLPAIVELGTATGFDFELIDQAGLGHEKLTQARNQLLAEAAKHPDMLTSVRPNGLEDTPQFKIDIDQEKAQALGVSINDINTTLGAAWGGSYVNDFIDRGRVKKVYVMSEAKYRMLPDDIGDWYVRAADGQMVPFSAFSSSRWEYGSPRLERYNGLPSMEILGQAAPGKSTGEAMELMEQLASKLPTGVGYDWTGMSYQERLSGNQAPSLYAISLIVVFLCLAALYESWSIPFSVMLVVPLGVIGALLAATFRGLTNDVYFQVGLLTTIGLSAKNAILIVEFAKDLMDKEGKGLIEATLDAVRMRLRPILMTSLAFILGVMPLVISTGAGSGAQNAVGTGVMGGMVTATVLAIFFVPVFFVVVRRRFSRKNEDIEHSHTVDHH

[2] = Growth inhibition of Escherichia coli harboring AcrB deletion mutant at 64 ug/ml after 18 hrs by broth microdilution assay; conditions: dose 64 µg/ml
In short: (§1)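 MIC determined by 96-well broth microdilution in E. coli BW25113 expressing AcrB ((+)AcrB) and an isogenic acrB-deleted strain ((-)AcrB). Used to set the compound concentrations for synergy testing that produce no direct antibacterial effect.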

[3] = Growth inhibition of Escherichia coli BW25113 expressing AcrB at 512 ug/ml after 18 hrs by broth microdilution assay; conditions: dose 512 µg/ml; in short: as §1
[4] = molecular target: T1, Multidrug efflux pump subunit AcrB (Escherichia coli (strain K12)); assay: Inhibition of AcrB in Escherichia coli BW25113 assessed as potentiation of tetraphenylphosphonium induced antibacterial activity by measuring tetraphenylphosphonium MIC at 64 ug/ml measured after 18 hrs by checkerboard titration method (reference value: 1024 ug/ml); conditions: dose 64.0 µg/ml
[5] = molecular target: T1, Multidrug efflux pump subunit AcrB (Escherichia coli (strain K12)); assay: Inhibition of AcrB in Escherichia coli BW25113 assessed as potentiation of tetraphenylphosphonium induced antibacterial activity by measuring tetraphenylphosphonium MIC at 32 ug/ml measured after 18 hrs by checkerboard titration method (reference value: 1024 ug/ml); conditions: dose 32.0 µg/ml
[6] = molecular target: T1, Multidrug efflux pump subunit AcrB (Escherichia coli (strain K12)); assay: Inhibition of AcrB in Escherichia coli BW25113 assessed as potentiation of tetraphenylphosphonium induced antibacterial activity by measuring tetraphenylphosphonium MIC at 128 ug/ml measured after 18 hrs by checkerboard titration method (reference value: 1024 ug/ml); conditions: dose 128.0 µg/ml
[7] = molecular target: T1, Multidrug efflux pump subunit AcrB (Escherichia coli (strain K12)); assay: Inhibition of AcrB in Escherichia coli BW25113 assessed as potentiation of chloramphenicol induced antibacterial activity by measuring chloramphenicol MIC at 128 ug/ml measured after 18 hrs by checkerboard titration method (reference value: 8 ug/ml); conditions: dose 128.0 µg/ml
[8] = molecular target: T1, Multidrug efflux pump subunit AcrB (Escherichia coli (strain K12)); assay: Inhibition of AcrB in Escherichia coli BW25113 assessed as potentiation of levofloxacin induced antibacterial activity by measuring levofloxacin MIC at 128 ug/ml measured after 18 hrs by checkerboard titration method (reference value: 0.06 ug/ml); conditions: dose 128.0 µg/ml
[9] = molecular target: T1, Multidrug efflux pump subunit AcrB (Escherichia coli (strain K12)); assay: Inhibition of AcrB in Escherichia coli BW25113 assessed as potentiation of chloramphenicol induced antibacterial activity by measuring chloramphenicol MIC at 16 ug/ml measured after 18 hrs by checkerboard titration method (reference value: 8 ug/ml); conditions: dose 16.0 µg/ml
[10] = molecular target: T1, Multidrug efflux pump subunit AcrB (Escherichia coli (strain K12)); assay: Inhibition of AcrB in Escherichia coli BW25113 assessed as potentiation of erythromycin induced antibacterial activity by measuring erythromycin MIC at 128 ug/ml measured after 18 hrs by checkerboard titration method (reference value: 64 ug/ml); conditions: dose 128.0 µg/ml
[11] = molecular target: T1, Multidrug efflux pump subunit AcrB (Escherichia coli (strain K12)); assay: Inhibition of AcrB in Escherichia coli BW25113 assessed as potentiation of rifampicin induced antibacterial activity by measuring rifampicin MIC at 32 ug/ml measured after 18 hrs by checkerboard titration method (reference value: 16 ug/ml); conditions: dose 32.0 µg/ml
[12] = molecular target: T1, Multidrug efflux pump subunit AcrB (Escherichia coli (strain K12)); assay: Inhibition of AcrB in Escherichia coli BW25113 assessed as potentiation of rifampicin induced antibacterial activity by measuring rifampicin MIC at 64 ug/ml measured after 18 hrs by checkerboard titration method (reference value: 16 ug/ml); conditions: dose 64.0 µg/ml
[13] = molecular target: T1, Multidrug efflux pump subunit AcrB (Escherichia coli (strain K12)); assay: Inhibition of AcrB in Escherichia coli BW25113 assessed as potentiation of rifampicin induced antibacterial activity by measuring rifampicin MIC at 128 ug/ml measured after 18 hrs by checkerboard titration method (reference value: 16 ug/ml); conditions: dose 128.0 µg/ml
[14] = molecular target: T1, Multidrug efflux pump subunit AcrB (Escherichia coli (strain K12)); assay: Inhibition of AcrB in Escherichia coli BW25113 assessed as potentiation of levofloxacin induced antibacterial activity by measuring levofloxacin MIC at 64 ug/ml measured after 18 hrs by checkerboard titration method (reference value: 0.06 ug/ml); conditions: dose 64.0 µg/ml
[15] = molecular target: T1, Multidrug efflux pump subunit AcrB (Escherichia coli (strain K12)); assay: Inhibition of AcrB in Escherichia coli BW25113 assessed as potentiation of erythromycin induced antibacterial activity by measuring erythromycin MIC at 32 ug/ml measured after 18 hrs by checkerboard titration method (reference value: 64 ug/ml); conditions: dose 32.0 µg/ml

Compound | Activity (Cell membrane) | MIC [1] | growth inhibition (GI) [2] | growth inhibition (GI) [3] | MIC [4] | MIC [5] | MIC [6] | MIC [7] | MIC [8] | MIC [9] | MIC [10] | MIC [11] | MIC [12] | MIC [13] | MIC [14] | MIC [15]
Nc1ccccc1C(=O)NCCc1ccc(O)c(O)c1 | Non-Toxic | 0.06 µg/mL | Non-Toxic | Non-Toxic | 1020 µg/mL | 1020 µg/mL | 512 µg/mL | 4 µg/mL | 0.06 µg/mL | 8 µg/mL | 32 µg/mL | 16 µg/mL | 16 µg/mL | 16 µg/mL | 0.06 µg/mL | 64 µg/mL
O=C(NCCc1ccc(O)c(O)c1)c1cc(O)c(O)c(O)c1 | Non-Toxic | 0.06 µg/mL | Non-Toxic | Non-Toxic | 512 µg/mL | 512 µg/mL | 256 µg/mL | 2 µg/mL | 0.03 µg/mL | 4 µg/mL | 16 µg/mL | 16 µg/mL | 16 µg/mL | 16 µg/mL | 0.03 µg/mL | 32 µg/mL
Oc1ccc(CCCCc2ccc(Cl)cc2)cc1O | Toxic | 0.06 µg/mL | Non-Toxic | Non-Toxic | 512 µg/mL | 1020 µg/mL | 512 µg/mL | 16 µg/mL | 0.06 µg/mL | 16 µg/mL | 64 µg/mL | 16 µg/mL | 16 µg/mL | 16 µg/mL | 0.06 µg/mL | 64 µg/mL
Oc1ccc(CCCCc2ccc(Br)cc2)cc1O | Toxic | 0.06 µg/mL | Non-Toxic | Non-Toxic | 512 µg/mL | 1020 µg/mL | 512 µg/mL | 8 µg/mL | 0.06 µg/mL | 8 µg/mL | 64 µg/mL | 16 µg/mL | 16 µg/mL | 16 µg/mL | 0.06 µg/mL | 64 µg/mL
Oc1ccc(CCCCCCCc2ccc(O)c(O)c2)cc1O | Non-Toxic | 0.06 µg/mL | Non-Toxic | Non-Toxic | 512 µg/mL | 512 µg/mL | 512 µg/mL | 8 µg/mL | 0.06 µg/mL | 8 µg/mL | 64 µg/mL | 16 µg/mL | 16 µg/mL | 16 µg/mL | 0.06 µg/mL | 64 µg/mL
Oc1ccc(CCCCCCc2ccc(O)c(O)c2)cc1O | Non-Toxic | 0.06 µg/mL | Non-Toxic | Non-Toxic | 512 µg/mL | 512 µg/mL | 512 µg/mL | 8 µg/mL | 0.06 µg/mL | 8 µg/mL | 64 µg/mL | 16 µg/mL | 16 µg/mL | 16 µg/mL | 0.06 µg/mL | 64 µg/mL
Nc1cc(N)cc(C(=O)NCCc2ccc(O)c(O)c2)c1 | Non-Toxic | 0.06 µg/mL | Non-Toxic | Non-Toxic | 512 µg/mL | 512 µg/mL | 512 µg/mL | 8 µg/mL | 0.06 µg/mL | 8 µg/mL | 32 µg/mL | 16 µg/mL | 16 µg/mL | 16 µg/mL | 0.06 µg/mL | 32 µg/mL
